Measurements taken from ChEMBL document CHEMBL2046390, “Carnosine analogues containing NO-donor substructures: synthesis, physico-chemical characterization and preliminary pharmacological profile” (Eur J Med Chem, 2012).
Activity calls are given as the source filed them. The calls are words filed in the database; no cut-off is given here.

Experiments:
Serum = experiment: Metabolic stability of the compound in human serum at 0.5 mM after 3 hrs by RP-HPLC analysis; format: ADME, cell-free; details: 500 µM
Method in brief: (§1)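 A 10 mM aqueous stock was added to human serum preheated to 37 °C, giving 0.5 mM final, then incubated at 37 ± 0.5 °C. Aliquots were deproteinized with acetonitrile/0.1% TFA, centrifuged, filtered and analysed by RP-HPLC on C18 with diode-array detection, using methanol/20 mM sodium acetate pH 4.5–5 mM SDS mobile phase.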

[1] = Lipophilicity, log D of the compound at pH 7.4 by shake-flask method; format: physicochemical; details: buffer
Method in brief: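 Shake-flask partition between n-octanol and phosphate buffer pH 7.4 (ionic strength 0.15 M KCl), phases presaturated 4 h. Compound about 0.1 mM in the aqueous phase; shaken about 20 min, centrifuged, aqueous concentration read by UV at 230 nm. At least 6 determinations per compound.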

[2] = Antioxidant activity against CuSO4-induced LDL oxidation assessed as delta-lag time at 100 uM by spectrophotometric analysis; format: functional
Method in brief: (§2)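 Human LDL isolated by ultracentrifugation (density 1.019-1.063 g/mL), EDTA removed by desalting, diluted in 10 mM phosphate buffer pH 7.4 to 50 μg protein/mL; compound 100 μM final. Oxidation started with 2.5 μM CuSO4 at 37 °C; conjugated dienes followed at 234 nm. Lag phase versus control; propagation rate from ΔA234 over time using ε234 = 29500 M-1 cm-1.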

[3] = Antioxidant activity against CuSO4-induced LDL oxidation measured per mg of LDL product assessed as propagation rate of the oxidation at 100 uM by spectrophotometric analysis; format: functional; method in brief: as §2
[4] = Antioxidant activity assessed as (E)-4-hydroxy-trans-2,3-nonenal scavenging activity in phosphate buffer at pH 7.4 at 1 mM after 24 hrs by reverse-phase HPLC analysis relative to control; format: functional
Method in brief: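 HNE 50 μM incubated with compound 1 mM in 1 mM phosphate buffer pH 7.4 at 37 °C for up to 24 h. Remaining HNE measured directly by reverse-phase HPLC. Scavenging % = 100 − (HNE left with scavenger / HNE left in control × 100).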

Thoracic aorta [5] = experiment: Vasodilator activity in Wistar rat endothelium-denuded thoracic aorta assessed as inhibition of L-phenylephrine-induced contraction at 1 mM; format: functional
Method in brief: (§3)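 Rat aortic strips equilibrated 90 min, then contracted with 1 μM L-phenylephrine. Cumulative concentration-response curves were run at the plateau, with isometric recording. EC50 is the concentration giving 50% relaxation, mean of at least 5 determinations. ODQ 1 μM was added 5 min before contraction in a separate series.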

[6] = Binding affinity to Cu2+ assessed as formation of compound-cu2+ complex formation by pH-metric technique; format: physicochemical
Method in brief: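 Compound and CuCl2, equimolar at 1 mM in water, acidified to pH 1.8 with 0.5 N HCl, then titrated with 0.5 N KOH to pH 12.2. Run under nitrogen at 25.0 ± 0.1 °C, ionic strength 0.15 M KCl, at least three titrations. Formation constants fitted from pH-metric data.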

Thoracic aorta [7] = experiment: Vasodilator activity in Wistar rat endothelium-denuded thoracic aorta assessed as inhibition of L-phenylephrine-induced contraction; format: functional, tissue-based; method in brief: as §3
Thoracic aorta [8] = experiment: Vasodilator activity in Wistar rat endothelium-denuded thoracic aorta assessed as inhibition of L-phenylephrine-induced contraction in presence of ODQ; format: functional, tissue-based; method in brief: as §3
[9] = Half life in human serum at 0.5 mM by RP-HPLC analysis; format: ADME, cell-free; method in brief: as §1
Rattus norvegicus [10] = experiment: Protection against hypoxia-induced brain damage in Wistar rat ischemia-reperfusion injury model assessed as reduction of cerebral infarct volume at 500 mg/kg, iv administered at beginning of reperfusion and again after 6 hrs measured 24 hrs after reperfusion; format: functional, organism-based; design: dose 500 mg/kg
Method in brief: (§4)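 Male Wistar rats, 210–230 g, anaesthetised with Zoletil and kept at 37 °C, underwent 30 min carotid occlusion then 24 h reperfusion; n = 5 per group. Compounds in 5% DMSO given i.v. at reperfusion onset and again after 6 h. Infarct volume from 2-mm coronal brain slices stained with 2% TTC, 37 °C, 30 min. Serum TNF-α by ELISA (pg/mL); means ± SEM.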

Rattus norvegicus [11] = experiment: Reduction of ischemia-reperfusion-induced TNFalpha level increase in Wistar rat serum at 500 mg/kg, iv by ELISA; format: functional, organism-based; design: dose 500 mg/kg; method in brief: as §4
Rattus norvegicus [12] = experiment: Reduction of ischemia-reperfusion-induced TNFalpha level increase in Wistar rat serum at 1 g/kg, iv by ELISA; format: functional, organism-based; method in brief: as §4
Rattus norvegicus [13] = experiment: Protection against hypoxia-induced brain damage in Wistar rat ischemia-reperfusion injury model assessed as reduction of cerebral infarct volume at 1 g/kg, iv administered at beginning of reperfusion and again after 6 hrs measured 24 hrs after reperfusion; format: functional, organism-based; method in brief: as §4

Row | Compound | Stability (Serum) | logD [1] | TIME [2] [h] | Activity [3] [nmol/min] | Activity [4] [%] | inhibition at 1000 µM (Thoracic aorta [5]) [%] | Activity [6] | Activity (Thoracic aorta [7]) | Activity (Thoracic aorta [8]) | EC50 (Thoracic aorta [7]) [µM] | half-life at 500 µM [9] [min] | Activity (Rattus norvegicus [10]) | Activity (Rattus norvegicus [11]) | Activity (Rattus norvegicus [12]) | Activity (Rattus norvegicus [13])
1 | CCCOc1ccc(CNC(=O)[C@H](Cc2c[nH]cn2)NC(=O)CCN)cc1 | Stable | -1.15 | 1.07 | 9.5 | 73.3 | – | – | – | – | – | – | – | – | – | –
2 | NCCC(=O)N[C@@H](Cc1c[nH]cn1)C(=O)NCCCO[N+](=O)[O-] | Stable | -2.43 | 1.5 | 3.9 | 75.4 | 46 | Active | Dose-dependent effect | inactive | – | – | – | – | – | –
3 | NCCC(=O)N[C@@H](Cc1c[nH]cn1)C(=O)NC[C@@H](CO[N+](=O)[O-])O[N+](=O)[O-] | Stable | -2.33 | 1.25 | 5.8 | 67.2 | – | Active | Dose-dependent effect | inactive | 169 | – | – | – | – | –
4 | NCCC(=O)N[C@@H](Cc1cnc[nH]1)C(=O)O [CARNOSINE] | – | – | – | – | – | – | – | – | – | – | 5 | – | – | – | –
5 | NCCC(=O)N[C@@H](Cc1c[nH]cn1)C(=O)NC[C@H](CO[N+](=O)[O-])O[N+](=O)[O-] | Stable | -2.19 | 1.47 | 5.8 | 77.6 | – | Active | Dose-dependent effect | inactive | 70 | – | Active | Active | – | –
6 | NCCC(=O)N[C@@H](Cc1c[nH]cn1)C(=O)NCc1ccc(OCCCO[N+](=O)[O-])cc1 | Stable | -1.01 | 1.17 | 6.3 | 74.3 | – | – | Dose-dependent effect | inactive | 3 | – | – | – | – | –
7 | NCCC(=O)N[C@@H](Cc1c[nH]cn1)C(=O)O | – | – | – | – | – | – | – | Dose-dependent effect | – | – | – | – | – | inactive | Active
8 | CCCNC(=O)[C@H](Cc1c[nH]cn1)NC(=O)CCN | Stable | – | – | – | – | – | – | – | – | – | – | Active | inactive | – | –
